In ChEMBL document CHEMBL4706684, “Discovering High Potent Hsp90 Inhibitors as Antinasopharyngeal Carcinoma Agents through Fragment Assembling Approach” (J Med Chem, 2021):
The source made the active and inactive calls. No cut-off for these calls is given here.

Key:
[1] = target: T1, Heat shock protein HSP 90-alpha (Homo sapiens, UniProt P07900); experiment: Binding affinity to HSP90-alpha (unknown origin) expressed in Escherichia coli BL21 by SPR assay
[2] = target: T2, Heat shock protein HSP 90-beta (Homo sapiens, UniProt P08238); experiment: Inhibition of HSP90-beta (unknown origin) expressed in Escherichia coli BL21 assessed as reduction in ATPase activity in presence of PEP, NADH and ATP by pyruvate kinase/lactic dehydrogenase based coupled enzyme assay
T2 sequence (P08238 whole entry): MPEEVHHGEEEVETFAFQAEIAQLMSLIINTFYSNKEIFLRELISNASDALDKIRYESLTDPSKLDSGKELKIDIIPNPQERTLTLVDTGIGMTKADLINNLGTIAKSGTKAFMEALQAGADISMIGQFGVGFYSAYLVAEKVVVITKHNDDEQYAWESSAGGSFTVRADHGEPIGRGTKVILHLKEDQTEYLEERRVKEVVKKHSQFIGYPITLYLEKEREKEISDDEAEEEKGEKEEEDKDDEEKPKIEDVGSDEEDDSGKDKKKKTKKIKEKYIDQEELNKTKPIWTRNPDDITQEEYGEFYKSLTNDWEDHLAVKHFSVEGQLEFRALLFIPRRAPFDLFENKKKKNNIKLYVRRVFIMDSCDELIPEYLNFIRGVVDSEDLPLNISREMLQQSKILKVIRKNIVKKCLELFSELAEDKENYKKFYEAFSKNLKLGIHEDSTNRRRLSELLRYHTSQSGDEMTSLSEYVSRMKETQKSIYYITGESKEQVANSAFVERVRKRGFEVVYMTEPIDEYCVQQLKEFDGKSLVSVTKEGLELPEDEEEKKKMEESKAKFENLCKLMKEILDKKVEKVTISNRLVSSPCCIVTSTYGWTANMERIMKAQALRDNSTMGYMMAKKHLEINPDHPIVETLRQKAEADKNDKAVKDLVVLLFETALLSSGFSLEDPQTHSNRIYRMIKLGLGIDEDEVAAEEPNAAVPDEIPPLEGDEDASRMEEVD

CNE-2 = experiment: Cytotoxicity in human CNE-2 cells assessed as reduction in cell viability incubated for 48 hrs by MTT assay; type: cell-based; details: CNE-2, 48 h
Outline: (§1)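 Cells were seeded at 3 × 10³ cells per well and grown for 24 h at 37 °C in 5% CO₂. CNE2 was grown in RPMI 1640 and HeLa and HepG2 in DMEM, each with 10% FBS and 1% penicillin/streptomycin. Cells were exposed to 0−20 μM inhibitor for 48 h, with a DMSO solvent control. MTT (0.5 mg/mL) was then added for 3 h.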

[3] = target: T1, Heat shock protein HSP 90-alpha; experiment: Inhibition of HSP90-alpha (unknown origin) expressed in Escherichia coli BL21 assessed as reduction in ATPase activity in presence of PEP, NADH and ATP by pyruvate kinase/lactic dehydrogenase based coupled enzyme assay
[4] = target: T2, Heat shock protein HSP 90-beta; experiment: Binding affinity to HSP90-beta (unknown origin) expressed in Escherichia coli BL21 by SPR assay
HeLa = experiment: Cytotoxicity in human HeLa cells assessed as reduction in cell viability incubated for 48 hrs by MTT assay; type: cell-based; outline: as §1
HepG2 = experiment: Cytotoxicity in human HepG2 cells assessed as reduction in cell viability incubated for 48 hrs by MTT assay; type: cell-based; details: HepG2, 48 h; outline: as §1

`Nc1cccs1` was tested, and the Activity [1] was “Active”.

For `CC(C)(C)c1ccc(Cn2cc(-c3ccc(O)cc3)nn2)c(O)c1`, the IC50 [2] was greater than 40 µM, the IC50 (CNE-2) was greater than 20 µM and the IC50 [3] was greater than 40 µM.

In the case of `COc1ccc(-c2cn(Cc3cc(C(F)(F)F)cc(C(F)(F)F)c3)nn2)cc1`, the IC50 [2] is reported as 9.8 µM, the Kd [1] is reported as 3.1 µM and the Kd [4] is reported as 7 µM. The IC50 (CNE-2) was 14.1 µM, the IC50 (HeLa) was 22.4 µM and the IC50 (HepG2) was 18.1 µM. For the same molecule, the IC50 [3] was 6.2 µM.

`COc1ccc(-c2cn(Cc3ccc(C(C)(C)C)cc3)nn2)c([N+](=O)[O-])c1` was tested, and the IC50 [2] was 5 µM, the IC50 (CNE-2) was 1.6 µM and the IC50 [3] was 5 µM.

With `Cc1noc(N)c1C` the Activity [1] was “Active”.

For `CCSc1ccc(N)s1`, the Activity [1] was “Active”.

For `CC(C)(C)c1csc(N)n1`, the Activity [1] was “Active”.

`CC(C)(C)c1ccc(Cn2cc(-c3ccc(O)cc3)nn2)cc1` showed an IC50 [2] of 1.8 µM, an IC50 (CNE-2) of 5.6 µM and an IC50 [3] of 1.3 µM.

In the case of `COc1ccc(-c2cn(Cc3ccc(C(C)(C)C)cc3)nn2)c(N)c1`, the IC50 [2] is reported as greater than 40 µM, the IC50 (CNE-2) is reported as greater than 20 µM and the IC50 [3] is reported as greater than 40 µM.

For `O=C(O)c1csc(-c2ccc(Cl)cc2)n1`, the Activity [1] was “Active”.

In the case of `COc1cc(-c2cn(Cc3ccc(C(C)(C)C)cc3)nn2)cc(OC)c1OC`, the IC50 [2] is reported as 2.7 µM, the IC50 (CNE-2) is reported as 1.8 µM and the IC50 [3] is reported as 2.7 µM.

With `Nc1cc(-c2ccccc2)n[nH]1` the Activity [1] was “Active”.

Work on `C=CCNC1=C2C[C@@H](C)C[C@H](OC)[C@H](O)[C@@H](C)/C=C(\C)[C@H](OC(N)=O)[C@@H](OC)/C=C\C=C(/C)C(=O)NC(=CC1=O)C2=O` [TANESPIMYCIN] yielded an IC50 (CNE-2) of 3.03 µM, an IC50 (HeLa) of 19.4 µM and an IC50 (HepG2) of 8 µM.

With `CC(=O)c1ccc(-n2ccnc2)cc1` the Activity [1] was “Active”.

Molecule `CC(C)(C)c1ccc(Cn2cc(-c3ccc(O)cc3[N+](=O)[O-])nn2)cc1` has an IC50 [2] of 1.7 µM, an IC50 (CNE-2) of 1.6 µM and an IC50 [3] of 1.7 µM.

`COc1ccc(-c2cn(Cc3ccc(C(C)(C)C)cc3)nn2)cc1` showed an IC50 [2] of 5.6 µM, a Kd [1] of 4.8 µM and a Kd [4] of 4.8 µM. For the same molecule, the IC50 (CNE-2) was 4 µM, the IC50 (HeLa) was greater than 50 µM and the IC50 (HepG2) was greater than 50 µM. It also gave an IC50 [3] of 5.6 µM.

`CC(C)(C)c1ccc(Cn2cc(-c3ccc(O)cc3N)nn2)cc1` gave an IC50 [2] of 14.6 µM, an IC50 (CNE-2) of 1.6 µM and an IC50 [3] of 13.7 µM.
